Experimental data from different studies.
Lines come from different studies, so protocols differ.
Cell line: HT-29
Observed: cell growth or viability

COc1ccc2[nH]cc(CCNc3nccc(Nc4cccc5c4ccn5C)n3)c2c1  IC50 (fluorescence; 72 h): 0.0039 µM
COc1cc2c(O[C@@H]3O[C@H](CO)[C@@H](O)[C@H](O)[C@H]3O)c3c(c(-c4ccc5c(c4)OCO5)c2cc1OC)C(=O)OC3  IC50: 12 µM
O=C(N/N=C1\C(=O)N(Cc2ccccc2)c2ccc(Br)cc21)c1cc2ccccc2[nH]1  IC50: 2.26 µM
COc1c2c(cc3c1OCO3)[C@]13C=C[C@H](OC)C[C@@H]1[N@](C2)C[C@H]3OC(=O)c1ccoc1  IC50 (WST-1): > 10 µM
CCCCCCCC(=O)SCC/C=C/[C@@H]1CC(=O)NCc2nc(cs2)C2=N[C@@](C)(CS2)C(=O)N[C@@H](C(C)C)C(=O)O1  IC50 (resazurin; 48 h): 0.0162 µM
c1ccc2c(c1)[I+]c1ccccc1-2  IC50 (trypan blue; 48 h): ~0.1 µM
COc1cc2c(c3c1C(=O)C[C@@H](c1ccccc1)O3)[C@H]1[C@@H](O2)OC(C)(C)[C@@H]1OC(C)=O  IC50 (SRB; 72 h): > 10 µM
COc1ccc2c(c1)/C(=N/NC(=O)c1cc3ccccc3[nH]1)C(=O)N2Cc1ccccc1  IC50: 2.28 µM
COc1c2c(cc3c1OCO3)[C@]13C=C[C@H](OC)C[C@@H]1[N@](C2)C[C@H]3OC(=O)c1ccc2ccccc2c1  IC50 (WST-1): > 10 µM
N.N.[Cl][Pt][Cl]  IC50 (SRB; 48 h): 20 µM
O=C(N/N=C1\C(=O)N(Cc2ccccc2)c2ccc(F)cc21)c1cc2ccccc2[nH]1  inhibition (30 µM): 94.3%
